Experimental data from paper PMC9616053 (ACS chemical neuroscience, 2022).
pIC50, pKi: −log10 of the molar value. *1 amine or outer side, *2 acyl side, *3 side chain or, on linkers, in order; H or OH if unused. Where a SMILES comes first, the peptide text is derived from it. [ ]: non-standard residue; d: D form. X1 = Cc1ccc2c(c1)CCN([*:1])[C@@H]2C(=O)[*:2]

Assays:
[1] = biological target: T1, Casp2 (Homo sapiens, UniProt P42575); experiment: fluorescence-based in vitro biochemical
T1 sequence (P42575 170-325 limits assumed): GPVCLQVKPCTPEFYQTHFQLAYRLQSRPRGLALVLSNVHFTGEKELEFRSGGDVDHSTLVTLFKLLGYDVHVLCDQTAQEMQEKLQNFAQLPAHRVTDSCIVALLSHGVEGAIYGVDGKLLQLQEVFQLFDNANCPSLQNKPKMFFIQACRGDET
T1 sequence (P42575 348-452 limits assumed): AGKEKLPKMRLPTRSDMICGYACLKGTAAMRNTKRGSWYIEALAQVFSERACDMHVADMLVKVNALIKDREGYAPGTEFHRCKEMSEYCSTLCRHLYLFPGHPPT

[2] = biological target: T2, Casp3 (Homo sapiens, UniProt P42574); experiment: fluorescence-based in vitro biochemical; settings: for Casp2 Selectivity, Ki (Casp3) / Ki (Casp2): Table 1
T2 sequence (P42574 29-175 limits assumed): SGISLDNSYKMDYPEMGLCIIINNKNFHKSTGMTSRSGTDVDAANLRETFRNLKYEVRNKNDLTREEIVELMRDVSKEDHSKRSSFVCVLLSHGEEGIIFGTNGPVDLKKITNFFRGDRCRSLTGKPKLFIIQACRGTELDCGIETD
T2 sequence (P42574 176-277 limits assumed): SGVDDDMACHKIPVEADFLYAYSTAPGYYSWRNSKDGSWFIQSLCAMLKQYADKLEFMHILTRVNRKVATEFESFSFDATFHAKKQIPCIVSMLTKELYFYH

[3] = biological target: T3, Casp1 (Homo sapiens, UniProt P29466); experiment: in vitro caspase panel assay, Casp1; format: biochemical
T3 sequence (P29466 120-297 limits assumed): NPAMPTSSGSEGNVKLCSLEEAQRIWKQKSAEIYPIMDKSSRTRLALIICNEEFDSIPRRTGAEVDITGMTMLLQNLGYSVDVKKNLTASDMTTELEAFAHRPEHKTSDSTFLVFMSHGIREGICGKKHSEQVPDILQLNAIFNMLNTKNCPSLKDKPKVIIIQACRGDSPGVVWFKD
T3 sequence (P29466 317-404 limits assumed): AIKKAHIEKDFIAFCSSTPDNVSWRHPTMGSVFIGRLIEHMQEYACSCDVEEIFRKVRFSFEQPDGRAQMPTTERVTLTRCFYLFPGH

[4] = biological target: T4, Casp6 (Homo sapiens, UniProt P55212); experiment: in vitro caspase panel assay, Casp6; format: biochemical
T4 sequence (P55212 24-179 limits assumed): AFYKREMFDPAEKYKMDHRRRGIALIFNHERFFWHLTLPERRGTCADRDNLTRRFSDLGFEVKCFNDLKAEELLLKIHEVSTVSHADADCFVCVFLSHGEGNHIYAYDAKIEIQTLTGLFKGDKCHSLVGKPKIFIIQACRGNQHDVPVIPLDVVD
T4 sequence (P55212 194-293 limits assumed): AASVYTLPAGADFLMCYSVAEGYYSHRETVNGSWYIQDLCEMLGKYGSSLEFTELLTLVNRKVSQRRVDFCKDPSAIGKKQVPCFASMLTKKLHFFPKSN

[5] = biological target: T5, Casp7 (Homo sapiens, UniProt P55210); experiment: in vitro caspase panel assay, Casp7; format: biochemical
T5 sequence (P55210 24-198 limits assumed): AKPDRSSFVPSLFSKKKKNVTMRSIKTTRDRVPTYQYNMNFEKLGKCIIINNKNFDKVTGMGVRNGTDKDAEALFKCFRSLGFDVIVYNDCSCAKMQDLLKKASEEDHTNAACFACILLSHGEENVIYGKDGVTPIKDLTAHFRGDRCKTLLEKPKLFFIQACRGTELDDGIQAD
T5 sequence (P55210 207-303 limits assumed): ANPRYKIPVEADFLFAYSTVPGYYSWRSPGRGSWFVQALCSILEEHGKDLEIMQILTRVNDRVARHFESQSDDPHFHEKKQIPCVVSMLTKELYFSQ

[6] = biological target: T6, Casp9 (Homo sapiens, UniProt P55211); experiment: in vitro caspase panel assay, Casp9; format: biochemical
T6 sequence (P55211 1-315 limits assumed): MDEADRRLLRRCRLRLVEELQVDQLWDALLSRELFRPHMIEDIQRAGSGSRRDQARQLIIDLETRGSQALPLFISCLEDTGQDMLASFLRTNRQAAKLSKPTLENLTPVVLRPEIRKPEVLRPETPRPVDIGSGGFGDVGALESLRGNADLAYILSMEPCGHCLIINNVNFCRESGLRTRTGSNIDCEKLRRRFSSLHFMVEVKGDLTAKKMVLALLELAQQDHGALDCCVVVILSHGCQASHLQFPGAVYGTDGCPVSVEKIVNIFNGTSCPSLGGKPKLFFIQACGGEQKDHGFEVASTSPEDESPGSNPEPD
T6 sequence (P55211 331-416 limits assumed): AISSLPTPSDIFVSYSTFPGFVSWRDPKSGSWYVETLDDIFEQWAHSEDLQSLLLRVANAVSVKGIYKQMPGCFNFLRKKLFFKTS

[7] = biological target: Cathepsin B (Homo sapiens, UniProt P07858); experiment: Cathepsin B inhibition; format: biochemical
[8] = biological target: Thrombin a (Homo sapiens, UniProt P00734); experiment: Thrombin a inhibition; format: biochemical
[9] = biological target: T7, Casp2-mediated cleavage of tau at D314 (Homo sapiens, UniProt P42575); experiment: in vitro caspase-2-catalyzed tau cleavage assay; format: biochemical
T7 sequence (P42575 170-325 limits assumed): T1 sequence (P42575 170-325 limits assumed)
T7 sequence (P42575 348-452 limits assumed): T1 sequence (P42575 348-452 limits assumed)

[10] = tested on: cultured rat hippocampal neurons expressing P301S tau; format: cell-based; settings: 10 μM for 3 days, versus untreated wild-type and P301S tau neurons
Outline: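 Primary hippocampal cultures from Sprague-Dawley rat pups at postnatal day 0 or 1. At 5–7 DIV, neurons were co-transfected with plasmids for DsRed (morphology label) and GFP-tagged wild-type or P301S tau. Test compound was added at 17–18 DIV for 3 days. Live neurons were imaged at 20–21 DIV.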

[11] = tested on: primary hippocampal neurons from transgenic mice overexpressing P301S tau; experiment: mEPSC recording in primary hippocampal neurons from PS19; format: cell-based, mouse; settings: 10 μM, 3 days; for average frequency of mEPSCs: six groups

## Cc1ccc2c(c1)CCN(C(=O)[C@@H](NC(=O)[C@H](CCCC(=O)O)NC(=O)[C@@H]1Cc3ccccc3N1)C(C)C)[C@@H]2C(=O)N[C@H](C#N)CC(=O)O [Compound 1, (S)-6-(((S)-1-((S)-1-(((S)-2-carboxy-1-cyanoethyl)carbamoyl)-6-methyl-3,4-dihydroisoquinolin-2(1H)-yl)-3-methyl-1-oxobutan-2-yl)amino)-5-((S)-indoline-2-carboxamido)-6-oxohexanoic acid]
[1]
  pKi: 8.12
[2]
  pKi: 6.03
  Casp2 Selectivity, Ki (Casp3) / Ki (Casp2): 123
[3]
  pKi: < 4.00
  selectivity Casp2 versus Casp1: > 2000 fold
[4]
  pKi: < 4.00
  selectivity Casp2 versus Casp6: > 2000 fold
[5]
  pKi: 4.80
  selectivity Casp2 versus Casp7: > 2000 fold
[6]
  pKi: < 4.50
  selectivity Casp2 versus Casp9: > 2000 fold
[7]
  pIC50: 4.73
  activity at cathepsin B: weak activity
[8]
  pIC50: < 4.00
  activity at thrombin: weak activity
[9]
  pIC50: 5.69
[10]
  density of dendritic spines: no significant differences
[11]
  average amplitude of mEPSC responses, Tau −/+ versus Tau −/− neurons: do not differ significantly
  cumulative curve of mEPSC amplitudes, Tau −/+ compared with Tau −/−: not significantly shifted
  average frequency of mEPSCs: no significant differences

## CC(=O)N[C@H](C(=O)N[C@@H](CC(=O)O)C(=O)N[C@H](C(=O)N1CCc2cc(C)ccc2[C@H]1C(=O)N[C@H](C=O)CC(=O)O)C(C)C)C(C)C [Compound 2b, (S)-3-((S)-2-acetamido-3-methylbutanamido)-4-(((S)-1-((S)-1-(((S)-1-carboxy-3-oxopropan-2-yl)carbamoyl)-6-methyl-3,4-dihydroisoquinolin-2(1H)-yl)-3-methyl-1-oxobutan-2-yl)amino)-4-oxobutanoic acid] (Ac-VDV[X1]D-aldehyde)
[2]
  Casp2 Selectivity, Ki (Casp3) / Ki (Casp2): 70
[3]
  pKi: 5.56
[4]
  pKi: < 4.00
[5]
  pKi: < 4.50
[6]
  pKi: < 4.50
[7]
  pIC50: 4.42
[11]
  cumulative curve of mEPSC amplitudes, Tau −/+ compared with Tau −/−: shifted to the left but less markedly
  average frequency of mEPSCs: no significant differences
